The results in this text go back to paper PMC5062748 (Drug development research, 2016).

One may read the IC50 as the midpoint of a concentration-inhibition curve. Low values mean greater potency in that assay, high ones weaker potency in that assay.

One assay addresses T1, HNE (Homo sapiens, UniProt P08246).
T1 sequence (P08246 30-247 limits assumed): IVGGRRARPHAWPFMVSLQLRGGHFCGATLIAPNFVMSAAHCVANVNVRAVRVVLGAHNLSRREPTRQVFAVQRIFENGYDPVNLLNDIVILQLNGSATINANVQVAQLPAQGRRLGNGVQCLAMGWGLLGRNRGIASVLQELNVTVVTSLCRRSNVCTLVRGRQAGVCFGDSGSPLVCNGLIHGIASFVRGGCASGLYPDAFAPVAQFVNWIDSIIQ
The assay can be described thus: HNE inhibition assay. Type of assay: biochemical.
Conditions: not given
The method in brief:
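Human neutrophil elastase (20 mU/mL) in 200 mM Tris–HCl pH 7.5, 0.01% BSA, 0.05% Tween-20, with test compound at varied concentrations (DMSO final 1%, top 50 µM). Reaction started with 25 µM substrate. Fluorescence (ex 355/em 460 nm) read every 30 s for 10 min at 25 °C. IC50 from % inhibition vs log concentration (≥6 points). Mean ± SD of three independent experiments.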
`CCOC(=O)c1cn(C(=O)c2ccc(Cl)cc2)c2ccccc12` [2e, Ethyl 1-(4-chlorobenzoyl)-1H-indole-3-carboxylate] had a half-inhibitory concentration (IC50) of 3.8 ± 0.4 µM.

As to `CCOC(=O)c1cn(C(=O)c2ccc(F)cc2)c2ccccc12` [2g, Ethyl 1-(4-fluorobenzoyl)-1H-indole-3-carboxylate], the half-inhibitory concentration (IC50) is 12.2 ± 2.3 µM. In the case of `Cc1ccc(C(=O)n2cc(C(=O)Nc3ccccc3)c3ccccc32)cc1` [5c, 1-(4-methylbenzoyl)-N-phenyl-1H-indole-3-carboxamide], the IC50 came to 45.3 ± 6.7 µM. The compound `CCOC(=O)c1cn(C(=O)c2cccc(C)c2)c2ccc(Br)cc12` [7a, Ethyl 5-bromo-1-(3-methylbenzoyl)-1H-indole-3-carboxylate] yielded a half-inhibitory concentration (IC50) of 21.6 ± 3.3 µM.

Regarding `CCOC(=O)c1cn(C(=O)c2ccc(C)cc2)c2cc(Br)ccc12` [7c, Ethyl 6-bromo-1-(4-methylbenzoyl)-1H-indole-3-carboxylate], it took 10.5 ± 1.7 µM to reach half-maximal inhibition (IC50).

`CCOC(=O)c1cn(C(=O)c2cccc(C)c2)c2ccc([N+](=O)[O-])cc12` [7d, Ethyl 1-(3-methylbenzoyl)-5-nitro-1H-indole-3-carboxylate] yielded an IC50 of 2.4 ± 0.4 µM.

As for `CCOC(=O)c1cn(C(=O)c2ccc(C)cc2)c2ccc([N+](=O)[O-])cc12` [7e, Ethyl 1-(4-methylbenzoyl)-5-nitro-1H-indole-3-carboxylate], half-maximal inhibition (IC50) required 13.2 ± 1.8 µM.

Staying with this assay, now noted: highest tested concentration 50 µM.
For the compound `CCOC(=O)c1cn(-c2cccc(C)c2)c2ccccc12` [2a, Ethyl 1-(m-tolyl)-1H-indole-3-carboxylate], the “HNE inhibitory activity (in words)” value is recorded as “lack of activity”. Consider `CCOC(=O)c1cn(C(=O)c2cccc(C)c2)c2ccccc12` [2c, Ethyl 1-(3-methylbenzoyl)-1H-indole-3-carboxylate], for which the “HNE inhibitory activity (in words)” value is “inactive”. Same read-out and setting: the entry for `CCOC(=O)c1cn(C(=O)c2cccc(Cl)c2)c2ccccc12` [2f, Ethyl 1-(3-chlorobenzoyl)-1H-indole-3-carboxylate] is “inactive”; for `Cc1ccc(S(=O)(=O)n2cc(C(=O)Nc3ccccc3)c3ccccc32)cc1` [5f, N-phenyl-1-tosyl-1H-indole-3-carboxamide] it is “lack of activity”; for `CCOC(=O)c1cn(C(=O)c2cccc(C)c2)c2cc(Br)ccc12` [7b, Ethyl 6-bromo-1-(3-methylbenzoyl)-1H-indole-3-carboxylate] it is “no activity”. As to `CCOC(=O)c1cn(C(=O)c2ccc(C)cc2)c2ccc(N)cc12` [compound 8, Ethyl 5-amino-1-(4-methylbenzoyl)-1H-indole-3-carboxylate], the “HNE inhibitory activity (in words)” value is recorded as “no activity”. Same read-out and setting: as for `CCOC(=O)c1cn(C(=O)c2ccc(C)cc2)c2ccc(NC(C)=O)cc12` [compound 9, Ethyl 5-acetamido-1-(4-methylbenzoyl)-1H-indole-3-carboxylate], the entry is “no activity”.
